Measurements published in ChEMBL document CHEMBL1132352, “5'-Phosphoramidates and 5'-diphosphates of 2'-O-allyl-beta-D-arabinofuranosyluracil, -cytosine, and -adenine: inhibition of ribonucleotide reductase” (J Med Chem, 1999).
pIC50: −log10 of the molar value.

Columns and labels:
Assay type in all cases: functional, cell-based
[1] = test system: MOLT-4; assay: The compound was tested for cytostatic activity against human T4-lymphocyte molt(molt 4/C8)
Summary of the method: (§1)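 Human T4-lymphocyte CEM or Molt cells were seeded at 5–7.5 × 10⁴ cells per well with test compound. They grew for 72 h at 37 °C in humidified, CO₂-controlled air and were then counted with a Coulter counter. IC50 is the compound concentration that cut viable cell number by 50%.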

[2] = test system: FM3A; assay: The compound was tested for cytostatic activity against mammary FM3A cells; conditions: Mus musculus
Summary of the method: (§2)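 Murine L1210 leukemia or FM3A mammary carcinoma cells went in at 5–7.5 × 10⁴ per well alongside test compound. Proliferation ran 48 h at 37 °C in a humidified CO₂-controlled atmosphere, followed by Coulter counter cell counts. IC50 is the concentration reducing viable cells by 50%.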

[3] = test system: CCRF-CEM; assay: The compound was tested for cytostatic activity against CEM cells; conditions: Homo sapiens; summary of the method: as §1
[4] = test system: L1210; assay: The compound was tested for cytostatic activity against murine leukemia L1210 cells; conditions: Mus musculus; summary of the method: as §2
[5] = test system: FM3A; assay: The compound was tested for cytostatic activity against murine mammary FM3A cells; conditions: Mus musculus; summary of the method: as §2
[6] = test system: CCRF-CEM; assay: The compound was tested for cytostatic activity against human CEM cells; summary of the method: as §1

SMILES | pIC50 [1] | pIC50 [2] | pIC50 [3] | pIC50 [4] | pIC50 [5] | pIC50 [6]
C=CCO[C@H]1[C@H](O)[C@@H](CO)O[C@H]1n1cnc2c(N)ncnc21 | 3.55 | 3.50 | 4.10 | 3.74 | – | –
C=CCO[C@H]1[C@H](O)[C@@H](CO)O[C@H]1n1ccc(N)nc1=O | < 3.30 | 3.49 | 4.21 | 4.42 | – | –
C=CCO[C@H]1[C@H](O)[C@@H](COP(=O)(NC(C)C(=O)OCC)Oc2ccccc2)O[C@H]1n1ccc(=O)[nH]c1=O (stereo not given in full) | < 3.70 | < 3.70 | < 3.70 | < 3.70 | – | –

Other lines, results leading:

pIC50 [1] | pIC50 [2] | pIC50 [3] | pIC50 [4] | pIC50 [5] | pIC50 [6] | SMILES
< 3.70 | < 3.70 | < 3.70 | < 3.70 | – | – | C=CCO[C@H]1[C@H](O)[C@@H](COP(=O)(NC(C)C(=O)OCC)Oc2ccccc2)O[C@H]1n1ccc(N)nc1=O (stereo not given in full)
< 3.30 | – | – | < 3.30 | < 3.30 | < 3.30 | C=CCO[C@H]1[C@H](O)[C@@H](CO)O[C@H]1n1ccc(=O)[nH]c1=O
